Results reported in ChEMBL document CHEMBL1121856, “Sulfur analogues of psychotomimetic agents. Monothio analogues of mescaline and isomescaline” (J Med Chem, 1981).

What was measured:
Homo sapiens = organism: Homo sapiens; experiment: Compound was tested for the psychotropic effect in human (activity is expressed in mescaline unit); type: functional
How it was run: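 Healthy adult volunteers (32–65 y, experienced with psychotropic drugs) received the hydrochloride orally. Dosing began at 2 mg and rose in small increments (1.6:1) at trials spaced about 1 week apart until an effective level was found. Mescaline units are the effective dose of mescaline divided by that of the compound, both determined in man. A "less than" value means no activity at doses that would give that MU.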

[1] = biological target: T1, monoamine oxidase (bovine plasma amine oxidase) (Bos taurus, UniProt P21398+P56560); experiment: In vitro bovine plasma monoamine oxidase deamination without semicarbazide; type: cell-free; conditions: cattle, read-out: MAO deamination
T1 sequence (P56560 whole entry): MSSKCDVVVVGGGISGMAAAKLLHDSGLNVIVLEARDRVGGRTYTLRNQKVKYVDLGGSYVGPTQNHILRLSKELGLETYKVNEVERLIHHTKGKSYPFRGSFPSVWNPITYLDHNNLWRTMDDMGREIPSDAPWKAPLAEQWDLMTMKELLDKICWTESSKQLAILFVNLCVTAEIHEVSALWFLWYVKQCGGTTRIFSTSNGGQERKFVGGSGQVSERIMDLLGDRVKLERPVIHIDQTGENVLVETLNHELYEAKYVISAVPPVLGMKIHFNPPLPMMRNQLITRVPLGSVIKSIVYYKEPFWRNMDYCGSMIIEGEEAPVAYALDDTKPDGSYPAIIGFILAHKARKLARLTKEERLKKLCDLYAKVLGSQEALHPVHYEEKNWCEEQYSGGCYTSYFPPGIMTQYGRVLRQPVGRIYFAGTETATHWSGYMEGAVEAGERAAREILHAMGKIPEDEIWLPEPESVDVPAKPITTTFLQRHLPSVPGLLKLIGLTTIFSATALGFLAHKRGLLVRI
T1 sequence (P21398 whole entry): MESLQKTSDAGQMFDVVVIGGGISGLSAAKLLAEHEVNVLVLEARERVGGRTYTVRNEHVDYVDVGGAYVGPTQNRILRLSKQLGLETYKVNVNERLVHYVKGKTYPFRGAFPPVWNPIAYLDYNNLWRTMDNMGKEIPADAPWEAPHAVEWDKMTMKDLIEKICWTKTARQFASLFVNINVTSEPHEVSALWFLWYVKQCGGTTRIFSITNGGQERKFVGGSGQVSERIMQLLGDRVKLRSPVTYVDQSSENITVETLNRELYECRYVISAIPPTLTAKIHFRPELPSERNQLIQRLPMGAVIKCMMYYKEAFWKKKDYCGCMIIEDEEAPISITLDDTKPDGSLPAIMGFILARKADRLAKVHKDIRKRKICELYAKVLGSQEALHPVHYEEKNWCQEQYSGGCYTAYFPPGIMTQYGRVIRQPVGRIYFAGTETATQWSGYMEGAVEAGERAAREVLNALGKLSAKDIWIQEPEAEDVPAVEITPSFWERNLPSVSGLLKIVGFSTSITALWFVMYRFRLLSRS
How it was run: (§1)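 Amines at 50 μM in 0.1 M phosphate buffer, pH 7.4, with 0.01 unit bovine plasma MAO, no semicarbazide, in duplicate, 1 h at 37 °C. Stopped with 0.5 N NaOH, internal standard added, extracted into CH2Cl2. Remaining amine measured by GC (OV-101, 185 °C) as heptafluorobutyryl derivatives, quantitated by peak-height ratio against standards prepared without enzyme.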

[2] = biological target: T1, monoamine oxidase (bovine plasma amine oxidase); experiment: In vitro bovine plasma monoamine oxidase deamination with semicarbazide; type: cell-free; conditions: cattle, with semicarbazide (concentration not stated), read-out: MAO deamination
How it was run: as §1, with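 “MAO and 50 μM” for “MAO, no”, “GC” for “GC (OV-101, 185 °C)”, “enzyme-free standards.” for “standards prepared without enzyme.”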

SMILES | Human potency (Homo sapiens) [MU] | metabolised [1] [%] | metabolised [2] [%]
COc1ccc(CCN)c(OC)c1SC | <2 | 31 | 
COc1cc(CCN)cc(OC)c1OC [MESCALINE] | 1 | 21 | 1
COc1c(CCN)ccc(SC)c1OC | <2 | 40 | 
COc1ccc(CCN)c(SC)c1OC | <2 | 78 | 10
COc1cc(CCN)cc(SC)c1OC | 6 | 60 | 
COc1cc(CCN)cc(OC)c1SC | 12 | 56 | 
COc1ccc(CCN)cc1OC | <1 | 64 | 16
COc1ccc(CCN)c(OC)c1OC | <1 | 55 | 4
